Assays:
[1] = target: Trace amine-associated receptor 1 (Mus musculus) (UniProt Q923Y8); assay: Antagonist activity at mouse TAAR1 assessed as residual stimulation by in vitro cAMP functional assay relative to control; design: concentration or dose not given beside the values
Outline: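 Mouse TAAR1 in vitro cAMP functional assay using the endogenous agonist β-PEA. The read-out is the residual β-PEA stimulation remaining at the maximum test-compound concentration. Values are averages of at least two independent experiments.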

[2] = target: T1, Trace amine-associated receptor 1 (Mus musculus, UniProt Q923Y8); assay: Antagonist activity at mouse TAAR1 assessed as reversal of endogenous beta-PEA effect; format: functional
Outline: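 Mouse TAAR1 antagonist dose–response run as an in vitro cAMP functional assay. Efficacy is the reversal of the effect of the endogenous agonist β-PEA, with 100% efficacy defined as 0% min% stim. Values are averages of at least two independent experiments.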

[3] = target: T1, Trace amine-associated receptor 1; assay: Inhibition of mouse TAAR1
[4] = target: T2, Trace amine-associated receptor 1 (Homo sapiens, UniProt Q96RJ0); assay: Antagonist activity at human TAAR1 assessed as reversal of endogenous beta-PEA effect; format: functional
T2 sequence (Q96RJ0 whole entry): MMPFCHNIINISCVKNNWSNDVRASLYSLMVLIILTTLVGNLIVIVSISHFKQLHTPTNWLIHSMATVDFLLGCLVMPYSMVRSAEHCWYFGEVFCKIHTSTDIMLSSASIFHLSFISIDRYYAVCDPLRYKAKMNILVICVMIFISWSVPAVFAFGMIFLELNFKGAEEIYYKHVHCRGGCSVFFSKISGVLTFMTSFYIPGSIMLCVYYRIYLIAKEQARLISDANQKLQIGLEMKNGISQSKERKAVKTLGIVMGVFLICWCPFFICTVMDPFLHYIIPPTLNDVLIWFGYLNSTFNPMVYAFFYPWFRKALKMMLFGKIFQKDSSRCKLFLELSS
Outline: (§1)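 In vitro cAMP functional assay with antagonism read as reversal of the response to the endogenous agonist beta-PEA. Efficacy was scaled so that 100% equals 0% minimum stimulation. Residual beta-PEA stimulation was taken at the highest test-compound concentration. Values are means of at least two independent experiments, with duplicates typically within a twofold margin.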

[5] = Aqueous solubility of the compound; format: physicochemical; conditions: buffer
[6] = target: T2, Trace amine-associated receptor 1; assay: Inhibition of human TAAR1; outline: as §1
[7] = Intrinsic clearance in mouse liver microsomes measured per mg of protein; format: ADME, Microsome
Outline: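 Intrinsic clearance from in vitro incubation of compound with mouse liver microsomes, expressed per mg microsomal protein.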

[8] = Lipophilicity, log D of the compound; format: physicochemical; conditions: octanol/water
Liver microsomes = assay: Intrinsic clearance in human liver microsomes measured per mg of protein; format: ADME, Microsome
Outline: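 In vitro incubation with human liver microsomes. Intrinsic clearance is expressed per mg microsomal protein per minute.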

[9] = target: Trace amine-associated receptor 1 (Rattus norvegicus, UniProt Q923Y9); assay: Inhibition of rat TAAR1; outline: as §1
Sequence of Trace amine-associated receptor 1 (Rattus norvegicus, UniProt Q923Y9) (Q923Y9 whole entry): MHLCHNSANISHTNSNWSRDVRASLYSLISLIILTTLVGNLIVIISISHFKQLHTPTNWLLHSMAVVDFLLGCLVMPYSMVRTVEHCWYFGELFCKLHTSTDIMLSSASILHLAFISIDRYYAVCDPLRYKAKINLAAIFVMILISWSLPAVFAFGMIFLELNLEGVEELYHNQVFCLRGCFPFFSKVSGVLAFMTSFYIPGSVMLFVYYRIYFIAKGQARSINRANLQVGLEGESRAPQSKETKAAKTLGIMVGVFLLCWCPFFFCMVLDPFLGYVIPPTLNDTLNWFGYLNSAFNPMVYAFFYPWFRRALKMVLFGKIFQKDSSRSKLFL

T1 sequence (Q923Y8 whole entry): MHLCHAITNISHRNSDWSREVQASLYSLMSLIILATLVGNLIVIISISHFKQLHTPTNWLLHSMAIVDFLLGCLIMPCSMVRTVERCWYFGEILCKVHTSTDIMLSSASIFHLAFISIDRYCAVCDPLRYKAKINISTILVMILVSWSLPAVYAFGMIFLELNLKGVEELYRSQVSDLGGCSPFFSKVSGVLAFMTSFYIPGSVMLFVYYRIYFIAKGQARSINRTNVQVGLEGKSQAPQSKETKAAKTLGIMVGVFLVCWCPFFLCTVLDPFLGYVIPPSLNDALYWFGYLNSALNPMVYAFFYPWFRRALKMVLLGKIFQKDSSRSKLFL
Sequence of Trace amine-associated receptor 1 (Mus musculus) (Q923Y8 whole entry): as above

O=C(Nc1cccc(Cl)c1)c1ccc(N2CCCC2)c(C(F)(F)F)c1
Activity [1]: 0%
IC50 [2]: 245 nM

COc1cccc(NC(=O)c2ccc(F)c(C)c2)c1
Ki [3]: 1580 nM

COc1cccc(NC(=O)c2ccc(-n3cccn3)c([N+](=O)[O-])c2)c1
Ki [3]: 262 nM

CCCNc1ccc(C(=O)Nc2cccc(OC)c2)cc1[N+](=O)[O-]
Activity [1]: 14%
IC50 [2]: 13 nM

CCc1cccc(NC(=O)c2ccc(N3CCCC3)c(C(F)(F)F)c2)c1
Activity [1]: 0%
IC50 [2]: 470 nM

COc1cccc(NC(=O)c2ccc(N3CCC(C)CC3)c([N+](=O)[O-])c2)c1
IC50 [4]: 3790 nM
solubility [5]: < 1 µg/mL
Activity [1]: 0%
Ki [6]: > 20000 nM
clearance [7]: 396 µL/min/mg
logD [8]: > 3
clearance (Liver microsomes): 154 µL/min/mg
IC50 [2]: 60 nM

COc1cccc(NC(=O)c2ccc(N3CCCC3)c([N+](=O)[O-])c2)c1
Activity [1]: 0%
IC50 [2]: 17 nM

COc1cccc(NC(=O)c2ccc(N3CCN(C)CC3)c([N+](=O)[O-])c2)c1
Ki [3]: 164 nM

COc1cccc(NC(=O)c2ccc(N3CCC3)c([N+](=O)[O-])c2)c1
Activity [1]: 9%
IC50 [2]: 200 nM

COc1cccc(NC(=O)c2ccc(Nc3ccccc3)c([N+](=O)[O-])c2)c1
Activity [1]: 0%
IC50 [2]: 175 nM

COc1cccc(NC(=O)c2ccc(Br)c([N+](=O)[O-])c2)c1
Activity [1]: 0%
IC50 [2]: 43 nM

COc1cccc(NC(=O)c2ccc(F)c(C(C)=O)c2)c1
Ki [3]: 139 nM

Cc1cccc(NC(=O)c2ccc(N3CCCC3)c(C(F)(F)F)c2)c1
Activity [1]: 0%
IC50 [2]: 70 nM

COc1cccc(NC(=O)c2ccc(Cl)c(Cl)c2)c1
Ki [3]: 25 nM

COc1cccc(NC(=O)c2ccc(F)c(F)c2)c1
Ki [3]: 229 nM

CCNc1ccc(C(=O)Nc2cccc(OC)c2)cc1[N+](=O)[O-]
Activity [1]: 23%
IC50 [2]: 75 nM

COc1cccc(NC(=O)c2ccc(F)c(OC(F)(F)F)c2)c1
Ki [3]: 138 nM

COc1cccc(NC(=O)c2cnc(N3CCCC3)c(C(F)(F)F)c2)c1
clearance [7]: 321 µL/min/mg

O=C(Nc1cccc(Br)c1)c1ccc(N2CCCC2)c(C(F)(F)F)c1
Activity [1]: 0%
IC50 [2]: 568 nM

COc1cccc(NC(=O)c2ccc(S(=O)(=O)N3CC(C)CC(C)C3)c(F)c2)c1 (racemic)
IC50 [4]: > 10000 nM
solubility [5]: < 1 µg/mL
Ki [9]: 1390 nM
Activity [1]: 28%
Ki [6]: > 20000 nM
clearance [7]: 1700 µL/min/mg
Ki [3]: 4 nM
clearance (Liver microsomes): 538 µL/min/mg
IC50 [2]: 6 nM

COc1cccc(NC(=O)c2ccc(NCc3ccccc3)c([N+](=O)[O-])c2)c1
Activity [1]: 3%
IC50 [2]: 14 nM

CC(=O)c1cccc(NC(=O)c2ccc(N3CCCC3)c(C(F)(F)F)c2)c1
Activity [1]: 0%
IC50 [2]: 120 nM

COc1cccc(NC(=O)c2ccc(F)c(S(=O)(=O)N3CCCCC3)c2)c1
Ki [3]: 694 nM

COc1cccc(NC(=O)c2ccc(N3CCCC3)c(C(F)(F)F)c2)c1
Activity [1]: 0%
clearance [7]: 341 µL/min/mg
Ki [3]: 3 nM
IC50 [2]: 67 nM

CC(C)Oc1cccc(NC(=O)c2ccc(N3CCCC3)c(C(F)(F)F)c2)c1
Activity [1]: 0%
Ki [3]: 4 nM
IC50 [2]: 27 nM

O=C(Nc1cccc(F)c1)c1ccc(N2CCCC2)c(C(F)(F)F)c1
Activity [1]: 0%
IC50 [2]: 20 nM

COc1cccc(NC(=O)c2ccc(N3CCOCC3)c([N+](=O)[O-])c2)c1
Activity [1]: 0%
clearance [7]: 18 µL/min/mg
logD [8]: 2.7
Ki [3]: 103 nM
IC50 [2]: 79 nM

O=C(Nc1cccc(Oc2ccccc2)c1)c1ccc(N2CCCC2)c(C(F)(F)F)c1
Ki [3]: 82 nM

O=C(Nc1cccc(OC(F)(F)F)c1)c1ccc(N2CCCC2)c(C(F)(F)F)c1
Ki [3]: 101 nM

COc1cccc(NC(=O)c2ccc(F)c(C#N)c2)c1
Ki [3]: 149 nM

COc1cccc(NC(=O)c2cccc(S(C)(=O)=O)c2)c1
Ki [3]: 6000 nM

COc1cccc(NC(=O)c2ccc(F)c(S(N)(=O)=O)c2)c1
Ki [3]: 7430 nM

COc1cccc(NC(=O)c2cccc([N+](=O)[O-])c2)c1
Activity [1]: 0%
Ki [3]: 189 nM
IC50 [2]: 665 nM

COc1cccc(NC(=O)c2ccc(Cl)c([N+](=O)[O-])c2)c1
Activity [1]: 0%
IC50 [2]: 12 nM

COc1cccc(NC(=O)c2ccc(NC(C)C)c([N+](=O)[O-])c2)c1
Activity [1]: 0%
IC50 [2]: 142 nM

O=C(Nc1cccc(OC(F)(F)C(F)F)c1)c1ccc(N2CCCC2)c(C(F)(F)F)c1
Activity [1]: 0%
IC50 [2]: 364 nM

COc1cccc(NC(=O)c2cnc(N3CCC(C)CC3)c(C(F)(F)F)c2)c1
clearance [7]: 107 µL/min/mg
logD [8]: > 4

COc1cccc(NC(=O)c2ccc(N)c([N+](=O)[O-])c2)c1
Ki [3]: 1920 nM

COc1cccc(NC(=O)c2ccc(N3CCCCC3)c([N+](=O)[O-])c2)c1
Activity [1]: 0%
IC50 [2]: 19 nM

O=C(Nc1cccc(OC(F)F)c1)c1ccc(N2CCCC2)c(C(F)(F)F)c1
Activity [1]: 0%
IC50 [2]: 187 nM

Reference: ChEMBL document CHEMBL1667822, “Selective antagonists of mouse trace amine-associated receptor 1 (mTAAR1): discovery of EPPTB (RO5212773)” (Bioorg Med Chem Lett, 2011)
